A selection: hits, their analogues and other compounds. The true share with any hit is near 1.9%.
Runt-CBFb FRET: inhibitors of RUNX1 Runt–CBFb binding, primary screen, biochemical, FRET, Cerulean-Runt, Venus-CBFb, uHTS. AID 1496, 2009. inhibition, % at 20 µM. Cerulean-Runt/Venus-CBFb FRET ratio 530/480, 1 h. Runt-related transcription factor 1 (Homo sapiens) + Core-binding factor subunit beta …. actives 0.46% (n = 220,000);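 active = inhibition over about 50% at 20 µM in the single-dose screen, limit read from the data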;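 note: 0% = DMSO wells and 100% = excess unlabeled CBFb competitor control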
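Measured by: fluorescence energy transfer, 422 nm excitation, 530/480 nm emission; test system: Cerulean-tagged RUNX1 Runt domain (FRET donor) fusion protein; buffer or medium: Tris pH 7.5 buffer with BSA; compound: one dose, 20 µM compound, 1% DMSO; times: two 1 h room-temperature incubations shielded from light; benchmarks: unlabeled CBFb 5 µM, positive control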
RanGTP-Impb inh: inhibitors of RanGTP-importin-beta interaction, primary screen, biochemical, FRET, CFP-Ran, YFP-importin-beta, homogeneous. Ran GTPase (GTP-bound) - importin-beta complex. cell-free CFP-Ran/YFP-importin-beta FRET ratio. inhibition, % (test concentration not listed). actives 1.1% (n = 300,000);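 active = more than half of the replicate wells show a fall in the fluorescence ratio signal beyond about 16%, limit read from the data, passing the limit was not always enough; inconclusive = exactly half of the replicate wells pass the set limit; inactive = fewer than half of replicates pass the limit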;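 note: 0% = DMSO wells and 100% = Ran loaded with GDP instead of GTP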
HDAC3 inhib: HDAC3 deacetylase inhibitors, primary screen, biochemical, fluorescence, cell-free homogeneous; Histone deacetylase 3 (Homo sapiens), O15379; recombinant HDAC3, fluorogenic peptide/trypsin coupled; inhibition, % at 8.3 µM; actives 0.15% (n = 320,000); AID 2718, 2010; in the data active = inhibition above about 26%, passing the limit was not always enough; inconclusive = no clear call, values can overlap the other calls
Target sequence (O15379 whole entry, looked up): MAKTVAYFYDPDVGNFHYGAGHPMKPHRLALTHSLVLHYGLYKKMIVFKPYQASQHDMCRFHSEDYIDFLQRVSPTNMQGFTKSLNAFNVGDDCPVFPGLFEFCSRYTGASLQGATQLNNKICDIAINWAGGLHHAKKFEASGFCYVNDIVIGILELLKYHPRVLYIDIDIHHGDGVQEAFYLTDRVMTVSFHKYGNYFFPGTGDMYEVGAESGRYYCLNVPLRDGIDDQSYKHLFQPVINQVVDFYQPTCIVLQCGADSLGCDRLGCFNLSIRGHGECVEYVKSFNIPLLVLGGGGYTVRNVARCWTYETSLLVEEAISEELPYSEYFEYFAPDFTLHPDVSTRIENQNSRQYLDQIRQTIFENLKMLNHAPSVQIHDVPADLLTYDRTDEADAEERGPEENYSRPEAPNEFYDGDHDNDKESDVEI
LANA-H2B inh: blockers of LANA interaction with H2A/H2B – biochemical, FP readout, HTS, primary screen. Protein LANA1 (Human herpesvirus 8 type P (isolate GK18)), Q9QR71. cell-free LANA-H2A/H2B peptide, fluorescence polarization. inhibition, % (test concentration not listed). actives 0.6% (n = 320,000); in the data active = inhibition mostly above about 10%, no sharp cut-off; inactive = mostly below about 6.7%
CaV13 FRET inh: Disruptors of the CACNA1D IQ motif to Ca2+-dependent inactivation inhibitor domain association, primary screening, Förster resonance energy transfer in intact living …; actives 0.098% (n = 340,000); inhibition, % at 12.3 µM; HEK cells, CFP/YFP FRET ICDI-IQ, plate reader, 10 min; percent FRET-ratio fall versus neutral wells; AID 743397;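 active = mean replicate inhibition of at least 30% and at least 1% of replicates passing that level; inconclusive = only one of the two criteria is met; inactive = neither criterion is met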;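 note: 0% = median of the neutral control wells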
Runt-SMMHC FRET: inhibitors of RUNX1 Runt–CBFb-SMMHC binding, primary screen, biochemical, FRET, Cerulean-Runt, Venus-CBFb-SMMHC, uHTS; Runt-related transcription factor 1 (Homo sapiens) + Core-binding factor subunit beta …; Cerulean-Runt/Venus-CBFb-SMMHC FRET ratio 530/480, 1 h; inhibition, % at 20 µM; actives 0.74% (n = 220,000);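 active = mean inhibition across duplicate retests at 20 µM reaching about 50%, limit read from the data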;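 note: 0% = DMSO wells and 100% = wells with excess untagged CBFb-SMMHC; inhibitors lower the FRET ratio by blocking Runt binding to CBFb-SMMHC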
Starred values were filed as active, the others as inactive; ? = inconclusive; . = no result shown; + = active, no number.

SMILES | Runt-CBFb FRET | RanGTP-Impb inh | HDAC3 inhib | LANA-H2B inh | CaV13 FRET inh | Runt-SMMHC FRET
CCN(CC(=O)Nc1cc(Cl)ccc1C)C(=O)c1ccc(=O)n(Cc2ccccc2)n1 | . | ? | -1.9 | -16.9 | -5.6 | .
Cc1csc(-c2coc3cc(O)cc(C)c3c2=O)n1 | -4.8 | 1.7 | 11.6 | 8.1* | -7.2 | -1.3
COC(=O)C1=C(C)N(C)C(=NCc2ccc(OC)cc2)NC1c1ccccc1C(F)(F)F (stereo not given) | . | . | . | . | -2.7 | .
Cc1ccc(S(=O)(=O)N(C)c2ccc(C(=O)NCC(c3ccco3)N(C)C)cc2)cc1 (stereo not given) | . | . | -0.7 | 35.2* | -13.9 | .
Cc1c(C(=O)NCc2ccc(Cl)c(Cl)c2)sc(=O)n1Cc1cccc(F)c1 | . | . | . | . | 39.1* | .
COc1ccccc1N1CCN(C(c2ccccn2)c2nnnn2C2CCCCC2)CC1 (stereo not given) | -4.2 | 0.2 | 0.0 | -5.2 | -4.0 | 2.3
Cn1cc([C@]2(O)C(=O)Nc3ccccc32)c2ccccc21 | . | . | . | . | -10.8 | .
Cc1noc(NS(=O)(=O)c2ccc(N/C=C\C(=O)c3cccc4ccccc34)cc2)c1C | -0.7 | -4.1 | 11.1 | -1.2 | -23.6 | -2.1
CN(O)C(=O)Nc1ccc([N+](=O)[O-])cc1 | -0.5 | -1.4 | 5.1 | 5.1 | -4.2 | 4.3
COc1ccc(Cn2c(C)nc3c(c(=O)c4ccccc4n3C)c2=O)cc1 | 2.3 | 5.1 | 1.2 | 2.5 | 6.7 | 2.5
O=C(COC(=O)C1CC(=O)N(Cc2ccco2)C1)Nc1ccc(F)cc1F (stereo not given) | . | . | 1.4 | -4.2 | -3.2 | .
O=C(N/N=C/c1ccc(-c2ccc(Cl)c(C(=O)O)c2)o1)c1cc2c(ccc3ccccc32)o1 | 12.7 | 8.0 | 5.1 | 5.0 | -133.7 | 80.3*
COc1ccccc1C1C(C#N)=C(N)Oc2c1oc(CO)cc2=O (stereo not given) | -0.8 | -1.8 | 13.1 | 12.3* | -0.3 | -3.1
CCN1C(=O)/C(=C2\SC(N3CCOCC3)=NC2=O)c2ccccc21 | . | -0.3 | . | . | -4.4 | .
CC(=O)c1ccc(COC(=O)c2cc3ccccc3oc2=O)cc1 | . | 2.5 | -6.5 | 11.2* | -18.9 | .
COc1ccc(C2C(C(=O)N3CCN(C)CC3)c3cc(OC)c(OC)cc3C(=O)N2C)cc1 (stereo not given) | 2.8 | 2.3 | 6.7 | + | -6.0 | -1.6
Cc1cc(C(=O)COC(=O)Cn2cnc3c2c(=O)n(C)c(=O)n3C)c(C)n1C | 0.9 | -1.1 | -5.2 | 4.7 | -3.3 | -1.3
COc1ccc(NC(=O)CN(C)C(=O)c2cc(S(=O)(=O)N(C)C)ccc2N2CCCC2)cc1 | . | -0.4 | -0.1 | 4.9 | -3.2 | .
Cc1ccc(C2=NN(CC(=O)NCCN(CC(C)C)CC(C)C)C(=O)CC2)cc1 | . | -0.4 | -5.6 | 15.1* | -6.4 | .
Cc1cccc(NC(=O)N2CCC(NC(=O)c3ccco3)CC2)c1 | . | 3.2 | -1.7 | -2.7 | -4.6 | .
COc1ccccc1OC(=O)CCc1nc2ccccc2s1 | 5.8 | 0.5 | 0.3 | 1.6 | -6.7 | 4.0
O=C(CSC1=NCCN1)Nc1cccc(C(F)(F)F)c1 | 2.6 | -1.1 | -1.5 | 3.7 | -4.4 | -1.1
O=C(CN1C(=O)NC2(CCCCCC2)C1=O)NCCc1ccccc1 | . | . | 1.8 | 186.5* | -2.0 | .
Cc1ccc(C)c(N2CCN(C(=O)c3ccc4nc(-c5ccco5)c(-c5ccco5)nc4c3)CC2)c1 | -2.6 | 52.2* | 13.4 | 3.9 | -4.5 | -2.2
C=CCC[C@@H](Cc1ccc(F)cc1)C(=O)OCCNC(=O)[C@@H](CC=C)CC(=O)N[C@@H](CO)Cc1ccccc1 | . | . | 2.3 | 25.7* | -6.3 | .
SMILES | Runt-CBFb FRET | RanGTP-Impb inh | HDAC3 inhib | LANA-H2B inh | CaV13 FRET inh | Runt-SMMHC FRET
COc1ccc(CNC(=O)C(C)Sc2nc3ccccc3c(=O)n2CCCN2CCOCC2)cc1 (stereo not given) | -0.2 | 0.3 | 4.1 | -2.5 | -5.0 | -2.3
CCN(CC)CCCNc1cc(C(F)(F)F)c(C#N)c2nc3ccccc3n12 | . | 117.1* | -13.3 | 6.8 | 5.7 | .
OC(CNCCC1C=Nc2ccccc21)Cn1c2ccc(Cl)cc2c2cc(Cl)ccc21 (stereo not given) | -2.9 | -0.7 | 45.9* | -1.3 | -2.0 | 5.1
COc1ccc(S(=O)(=O)N2CCOCC2)cc1NC(=O)c1ccc(S(=O)(=O)N2CCCCC2)cc1 | . | . | . | . | -7.1 | .
CC(=O)Oc1ccc2c3c(c(=O)oc2c1)CCCC3 | . | 5.6 | -16.4 | -1.8 | -20.2 | .
Nc1ccccc1N1C(=O)c2cccc3cccc(c23)C1=O | . | 4.3 | 3.1 | 1.3 | -4.4 | .
COCCCn1c(SCC(=O)NC(C)(C)C)nnc1-c1ccccc1 | -0.2 | 1.9 | -0.3 | 6.5 | -3.2 | -8.2
CC(C)C1CC(CCNCc2ccc(N(C)C)cc2)(c2ccccc2)CCO1 (stereo not given) | -1.4 | -1.1 | -0.1 | 7.2* | -4.9 | -3.0
O=C(O)[C@@H]1CCCN1S(=O)(=O)c1cccc(S(=O)(=O)N2CCC[C@H]2C(=O)O)c1 | . | ? | -3.2 | -5.7 | 68.3* | .
CC(=O)OC[C@@H]1CN(Cc2ccccc2)C[C@H](n2cnc3c(N(C)C(C)C)ncnc32)O1 | . | . | . | . | 45.4* | .
N#Cc1c(N)nc2c3c(sc(=N)c2c1N)NC(=O)CC3c1ccccc1 (stereo not given) | 23.2 | 118.7* | -7.4 | 1.4 | -3.3 | 39.5
COc1ccc(C2=NOC(Cn3nc(-c4ccccc4)cc3C(=O)NCc3ccco3)C2)cc1 (stereo not given) | . | . | 4.6 | -0.4 | -4.1 | .
COC(=O)CCC(=O)OC1(C)C(=O)C=C2C=C(C3CC3)N(Cc3ccc4c(c3)OCO4)C=C2C1=O (stereo not given) | 8.1 | -3.8 | 0.0 | 7.1 | -10.8 | 2.0
CN(C)c1ccc(P(=O)(OCc2ccccc2)C(O)c2cccnc2)cc1 (stereo not given) | 2.1 | -3.6 | 5.6 | -0.2 | -3.6 | -0.8
COc1cc(OC)cc(C(C)=O)c1 | 2.4 | -5.5 | -3.8 | 20.5* | -10.0 | 5.2
Cc1cccc(S(=O)(=O)NC(=O)C2(C)CCN2C(=O)c2ccc(C3CCCCC3)cc2)c1 (stereo not given) | . | . | . | . | -4.7 | .
CC1(C)CC(=O)C/C(=N/NC(=O)c2ccc(-c3ccccc3)cc2)C1 | -1.3 | 24.3* | -0.9 | 5.2 | -4.6 | -5.4
